Measurements: ChEMBL document CHEMBL1811869, “Tigliane-type diterpenoid glycosides from Euphorbia fischeriana” (J Nat Prod, 2011)

Legend:
[1] = Cytotoxicity against human C8166 cells by MTT assay; format: cell-based
Outline: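 C8166 cell viability read by MTT method, with CC50 derived.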

[2] = test system: Human immunodeficiency virus 1; test: Antiviral activity against Human immunodeficiency virus 1 infected in human C8166 cells assessed as inhibition of virus-induced cytopathic effect; format: functional, organism-based; conditions: Human immunodeficiency virus 1, C8166
Outline: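 HIV-1 cytopathic-effect inhibition assay in C8166 cells, with EC50 derived. Zidovudine (AZT) run as the positive-control drug.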

[3] = Therapeutic index, ratio of CC50 for C8166 cells to EC50 for Human immunodeficiency virus 1; format: cell-based; conditions: read-out: Ratio CC50/EC50

| Compound | CC50 [1] [nM] | EC50 [2] [nM] | selectivity ratio [3] |
| --- | --- | --- | --- |
| CC(=O)OCC1=C[C@H]2[C@@H]3C(C)(C)[C@]3(OC(C)=O)C[C@@H](C)[C@]2(O)[C@@H]2C=C(C)C(=O)[C@@]2(O)C1 | 110 | 0.3 | > 367 |
| CC(=O)O[C@@]12C[C@@H](C)[C@@]3(O)[C@@H](C=C(CO[C@@H]4O[C@H](CO)[C@@H](O)[C@H](O)[C@H]4O)C[C@]4(O)C(=O)C(C)=C[C@@H]34)[C@@H]1C2(C)C [FISCHEROSIDES A] | > 360 | 170 | > 2.12 |
| CC(=O)O[C@@]12C[C@@H](C)[C@@]3(O)[C@@H](C=C(CO[C@@H]4O[C@H](COC(=O)c5cc(O)c(O)c(O)c5)[C@@H](O)[C@H](O)[C@H]4O)C[C@]4(O)C(=O)C(C)=C[C@@H]34)[C@@H]1C2(C)C [FISCHEROSIDES B] | > 280 | 70 | > 4 |
| CC(=O)O[C@@]12[C@H](O)[C@@H](C)[C@@]3(O)[C@@H](C=C(CO[C@@H]4O[C@H](CO)[C@@H](O)[C@H](O)[C@H]4O)C[C@]4(O)C(=O)C(C)=C[C@@H]34)[C@@H]1C2(C)C [FISCHEROSIDES C] | > 350 | 20 | > 17.5 |
| CC(=O)O[C@@]12C[C@@H](C)[C@@]3(O)[C@@H](C=C(CO)C[C@]4(O)C(=O)C(C)=C[C@@H]34)[C@@H]1C2(C)C [PROSTRATIN] | > 510 | 0.06 | > 8500 |
| Cc1cn([C@H]2C[C@H](N=[N+]=[N-])[C@@H](CO)O2)c(=O)[nH]c1=O [ZIDOVUDINE] | 4070 |  | 1.02e+06 |
